Calls of active or inactive are those of the source. The calls are words filed in the database; no cut-off is given here.
Tests used:
Aspergillus fumigatus [1] = assay: Antifungal activity against Aspergillus fumigatus Fresenius 167 assessed as diameter of inhibition zone at 5 ug/disk after 48 to 72 hrs by paper disk assay; assay type: functional; settings: for zone of inhibition at 5 µg/disc: Aspergillus fumigatus, read-out: IZ
Outline: (§1)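 Compound was absorbed onto 8 mm paper disks and the disks were placed on assay plates seeded with the test fungus. Plates contained Sabouraud's glucose broth agar and were incubated at 25 °C. After 48–72 h, the diameter of the inhibition zone was recorded in mm.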

Candida albicans [2] = assay: Antifungal activity against Candida albicans 7N assessed as diameter of inhibition zone at 5 ug/disk after 48 to 72 hrs by paper disk assay; assay type: functional; settings: for zone of inhibition at 5 µg/disc: Candida albicans, read-out: IZ; outline: as §1
Cryptococcus neoformans [3] = assay: Antifungal activity against Cryptococcus neoformans (Sanfelice) Vuillemin ATCC 90112 assessed as diameter of inhibition zone at 1 ug/disk after 48 to 72 hrs by paper disk assay; assay type: functional; outline: as §1
Aspergillus niger [4] = assay: Antifungal activity against Aspergillus niger Van Tieghem H7160B assessed as diameter of inhibition zone at 5 ug/disk after 48 to 72 hrs by paper disk assay; assay type: functional; settings: for zone of inhibition at 5 µg/disc: Aspergillus niger, Van Tieghem, read-out: IZ; outline: as §1
Aspergillus fumigatus [5] = assay: Antifungal activity against Aspergillus fumigatus Fresenius 167 assessed as diameter of inhibition zone at 1 ug/disk after 48 to 72 hrs by paper disk assay; assay type: functional; settings: for zone of inhibition at 1 µg/disc: read-out: IZ; outline: as §1
Aspergillus fumigatus [6] = assay: Antifungal activity against Aspergillus fumigatus Fresenius 167 assessed as diameter of inhibition zone at 20 ug/disk after 48 to 72 hrs by paper disk assay; assay type: functional; settings: for zone of inhibition at 20 µg/disc: Aspergillus fumigatus, read-out: IZ; outline: as §1
Cryptococcus neoformans [7] = assay: Antifungal activity against Cryptococcus neoformans (Sanfelice) Vuillemin ATCC 90112 assessed as diameter of inhibition zone at 20 ug/disk after 48 to 72 hrs by paper disk assay; assay type: functional; outline: as §1
Cryptococcus neoformans [8] = assay: Antifungal activity against Cryptococcus neoformans (Sanfelice) Vuillemin ATCC 90112 assessed as diameter of inhibition zone upto 100 ug/disk after 48 to 72 hrs by paper disk assay; assay type: functional, organism-based; outline: as §1
Cryptococcus neoformans [9] = assay: Antifungal activity against Cryptococcus neoformans (Sanfelice) Vuillemin ATCC 90112 assessed as diameter of inhibition zone at 5 ug/disk after 48 to 72 hrs by paper disk assay; assay type: functional; outline: as §1
Aspergillus niger [10] = assay: Antifungal activity against Aspergillus niger Van Tieghem H7160B assessed as diameter of inhibition zone at 100 ug/disk after 48 to 72 hrs by paper disk assay; assay type: functional; settings: for zone of inhibition at 100 µg/disc: Aspergillus niger, Van Tieghem, read-out: IZ; outline: as §1
Cryptococcus neoformans [11] = assay: Antifungal activity against Cryptococcus neoformans (Sanfelice) Vuillemin ATCC 90112 assessed as diameter of inhibition zone at 100 ug/disk after 48 to 72 hrs by paper disk assay; assay type: functional; outline: as §1
Aspergillus fumigatus [12] = assay: Antifungal activity against Aspergillus fumigatus Fresenius 167 assessed as diameter of inhibition zone at 100 ug/disk after 48 to 72 hrs by paper disk assay; assay type: functional; settings: for zone of inhibition at 100 µg/disc: Aspergillus fumigatus, read-out: IZ; outline: as §1
Candida albicans [13] = assay: Antifungal activity against Candida albicans 7N assessed as diameter of inhibition zone at 20 ug/disk after 48 to 72 hrs by paper disk assay; assay type: functional; settings: for zone of inhibition at 20 µg/disc: Candida albicans, read-out: IZ; outline: as §1
Aspergillus niger [14] = assay: Antifungal activity against Aspergillus niger Van Tieghem H7160B assessed as diameter of inhibition zone at 20 ug/disk after 48 to 72 hrs by paper disk assay; assay type: functional; settings: for zone of inhibition at 20 µg/disc: Aspergillus niger, Van Tieghem, read-out: IZ; outline: as §1
Aspergillus niger [15] = assay: Antifungal activity against Aspergillus niger Van Tieghem H7160B assessed as diameter of inhibition zone at 1 ug/disk after 48 to 72 hrs by paper disk assay; assay type: functional; outline: as §1
Candida albicans [16] = assay: Antifungal activity against Candida albicans 7N assessed as diameter of inhibition zone at 100 ug/disk after 48 to 72 hrs by paper disk assay; assay type: functional; settings: for zone of inhibition at 100 µg/disc: Candida albicans, read-out: IZ; outline: as §1
Candida albicans [17] = assay: Antifungal activity against Candida albicans 7N assessed as diameter of inhibition zone at 1 ug/disk after 48 to 72 hrs by paper disk assay; assay type: functional; settings: for zone of inhibition at 1 µg/disc: Candida albicans, read-out: IZ; outline: as §1
Candida albicans [18] = assay: Antifungal activity against Candida albicans 7N assessed as diameter of inhibition zone upto 100 ug/disk after 48 to 72 hrs by paper disk assay; assay type: functional, organism-based; outline: as §1
Aspergillus niger [19] = assay: Antifungal activity against Aspergillus niger Van Tieghem H7160B assessed as diameter of inhibition zone upto 100 ug/disk after 48 to 72 hrs by paper disk assay; assay type: functional, organism-based; outline: as §1
Aspergillus fumigatus [20] = assay: Antifungal activity against Aspergillus fumigatus Fresenius 167 assessed as diameter of inhibition zone upto 100 ug/disk after 48 to 72 hrs by paper disk assay; assay type: functional, organism-based; outline: as §1

## CCOC1C(C(=O)[C@H]2[C@@H](/C(C)=C/C(C)CC)C(C)=C[C@@]3(C)C[C@@H](C)CC[C@H]23)C(=O)NC1(O)Cc1ccc(O)cc1 (some centres undefined) [TALAROCONVOLUTIN C]
Aspergillus fumigatus [1]
  Activity: inactive
Candida albicans [2]
  Activity: inactive
Cryptococcus neoformans [3]
  Activity: inactive
Aspergillus niger [4]
  Activity: inactive
Aspergillus fumigatus [5]
  Activity: inactive
Aspergillus fumigatus [6]
  zone of inhibition at 20 µg/disc: 11 mm
Cryptococcus neoformans [7]
  Activity: inactive
Cryptococcus neoformans [8]
  Activity: inactive
Cryptococcus neoformans [9]
  Activity: inactive
Aspergillus niger [10]
  zone of inhibition at 100 µg/disc: 11 mm
Cryptococcus neoformans [11]
  Activity: inactive
Aspergillus fumigatus [12]
  zone of inhibition at 100 µg/disc: 11 mm
Candida albicans [13]
  zone of inhibition at 20 µg/disc: 10 mm
Aspergillus niger [14]
  zone of inhibition at 20 µg/disc: 10 mm
Aspergillus niger [15]
  inhibition zone (IZ): inactive
Candida albicans [16]
  zone of inhibition at 100 µg/disc: 11 mm
Candida albicans [17]
  Activity: inactive

## C[C@@H]1[C@H](O)[C@@H](C)/C=C/C=C/C=C/C=C/C=C/C=C/C=C/[C@H](O[C@@H]2O[C@H](C)[C@@H](O)[C@H](N)[C@@H]2O)C[C@@H]2O[C@](O)(C[C@@H](O)C[C@@H](O)[C@H](O)CC[C@@H](O)C[C@@H](O)CC(=O)O[C@H]1C)C[C@H](O)[C@H]2C(=O)O [AMPHOTERICIN B]
Aspergillus fumigatus [1]
  zone of inhibition at 5 µg/disc: 12 mm
Candida albicans [2]
  zone of inhibition at 5 µg/disc: 18 mm
Cryptococcus neoformans [3]; read-out: IZ
  zone of inhibition at 1 µg/disc: 11 mm
Aspergillus niger [4]
  zone of inhibition at 5 µg/disc: 20 mm
Aspergillus fumigatus [5]
  zone of inhibition at 1 µg/disc: 10 mm
Aspergillus fumigatus [6]
  zone of inhibition at 20 µg/disc: 14 mm
Cryptococcus neoformans [7]; read-out: IZ
  zone of inhibition at 20 µg/disc: 16 mm
Cryptococcus neoformans [9]; read-out: IZ
  zone of inhibition at 5 µg/disc: 13 mm
Aspergillus niger [10]
  zone of inhibition at 100 µg/disc: 25 mm
Cryptococcus neoformans [11]; read-out: IZ
  zone of inhibition at 100 µg/disc: 19 mm
Aspergillus fumigatus [12]
  zone of inhibition at 100 µg/disc: 17 mm
Candida albicans [13]
  zone of inhibition at 20 µg/disc: 20 mm
Aspergillus niger [14]
  zone of inhibition at 20 µg/disc: 24 mm
Aspergillus niger [15]; Aspergillus niger, Van Tieghem, read-out: IZ
  zone of inhibition at 1 µg/disc: 16 mm
Candida albicans [16]
  zone of inhibition at 100 µg/disc: 20 mm
Candida albicans [17]
  zone of inhibition at 1 µg/disc: 15 mm

## CCC(C)/C=C(\C)[C@H]1C(C)=C[C@@]2(C)C[C@@H](C)CC[C@@H]2[C@H]1C(=O)C1=CC(O)(Cc2ccc(O)cc2)NC1=O (stereo in doubt; 5)
Cryptococcus neoformans [3]
  Activity: inactive
Cryptococcus neoformans [7]
  Activity: inactive
Cryptococcus neoformans [9]
  Activity: inactive
Cryptococcus neoformans [11]
  Activity: inactive

## CCC(C)/C=C(\C)[C@H]1C(C)=C[C@@]2(C)C[C@@H](C)CC[C@@H]2[C@H]1C(=O)C1=CC(O)(Cc2ccc(O)cc2)NC1=O (stereo in doubt; 2)
Cryptococcus neoformans [3]
  Activity: inactive
Aspergillus fumigatus [5]
  Activity: inactive
Cryptococcus neoformans [7]
  Activity: inactive
Cryptococcus neoformans [8]
  Activity: inactive
Cryptococcus neoformans [9]
  Activity: inactive
Cryptococcus neoformans [11]
  Activity: inactive
Aspergillus niger [15]
  Activity: inactive

## CCC(C)/C=C(\C)[C@H]1C(C)=C[C@@]2(C)C[C@@H](C)CC[C@@H]2[C@H]1C(=O)C1C(=O)NC2(Cc3ccc(O)cc3)OC(C)(C)OC12 (some centres undefined)
Candida albicans [18]
  Activity: inactive
Aspergillus niger [19]
  Activity: inactive
Aspergillus fumigatus [20]
  Activity: inactive
Cryptococcus neoformans [8]
  Activity: inactive

## CCC(C)/C=C(\C)[C@H]1C(C)=C[C@@]2(C)C[C@@H](C)CC[C@@H]2[C@H]1C(=O)C1=CC(O)(Cc2ccc(O)cc2)NC1=O (stereo in doubt; 2) [TALAROCONVOLUTIN B]
Aspergillus fumigatus [1]
  zone of inhibition at 5 µg/disc: 10 mm
Candida albicans [2]
  zone of inhibition at 5 µg/disc: 13 mm
Aspergillus niger [4]
  zone of inhibition at 5 µg/disc: 9 mm
Aspergillus fumigatus [6]
  zone of inhibition at 20 µg/disc: 11 mm
Aspergillus niger [10]
  zone of inhibition at 100 µg/disc: 11 mm
Aspergillus fumigatus [12]
  zone of inhibition at 100 µg/disc: 12 mm
Candida albicans [13]
  zone of inhibition at 20 µg/disc: 14 mm
Aspergillus niger [14]
  zone of inhibition at 20 µg/disc: 10 mm
Candida albicans [16]
  zone of inhibition at 100 µg/disc: 15 mm
Candida albicans [17]
  zone of inhibition at 1 µg/disc: 11 mm

## CCC(C)/C=C(\C)[C@H]1C(C)=C[C@@]2(C)C[C@@H](C)CC[C@@H]2[C@H]1C(=O)C1=CC(O)(Cc2ccc(O)cc2)NC1=O (stereo in doubt; 5) [TALAROCONVOLUTIN B]
Aspergillus fumigatus [1]
  inhibition zone (IZ): 14 mm
Candida albicans [2]
  inhibition zone (IZ): 17 mm
Aspergillus niger [4]
  inhibition zone (IZ): 13 mm
Aspergillus fumigatus [5]
  zone of inhibition at 1 µg/disc: 11 mm
Aspergillus fumigatus [6]
  inhibition zone (IZ): 15 mm
Aspergillus niger [10]
  inhibition zone (IZ): 16 mm
Aspergillus fumigatus [12]
  inhibition zone (IZ): 17 mm
Candida albicans [13]
  inhibition zone (IZ): 18 mm
Aspergillus niger [14]
  inhibition zone (IZ): 15 mm
Aspergillus niger [15]
  Activity: 11 mm
Candida albicans [16]
  inhibition zone (IZ): 20 mm
Candida albicans [17]
  inhibition zone (IZ): 15 mm

## CCC(C)/C=C(\C)[C@H]1C(C)=C[C@@]2(C)C[C@@H](C)CC[C@@H]2[C@H]1C(=O)C1=C/C(=C/c2ccc(O)cc2)NC1=O (some centres undefined)
Candida albicans [18]
  Activity: inactive
Aspergillus niger [19]
  Activity: inactive
Aspergillus fumigatus [20]
  Activity: inactive
Cryptococcus neoformans [8]
  Activity: inactive

Source: ChEMBL document CHEMBL1142625, “Antifungal substances against pathogenic fungi, talaroconvolutins, from talaromyces convolutus” (J Nat Prod, 2000)
